Assay outcomes as filed in PubChem.
Shown are actives, neighbours in structure and some others; about 5.1% of the full set was active somewhere.
STAT1 act: STAT1 signaling activation | NIH 3T3 STAT1-luciferase reporter, IFN-gamma, luminescence; 100% = IFN-gamma alone, no compound | activation (% of control), % at 5.5 µM | 200,000 compounds, 2.6% hits | AID 932;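 active = activation above the screen-wide mean activation plus 3 SD, cut at about 130% in these data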;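 also: raw ratio to IFN-gamma control signal so 100% means no change and 0% no light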
STAT1 blocker: inhibitors of IFN-gamma induced STAT1 signaling; NIH 3T3 STAT1-luciferase reporter, luminescence; inhibition, % at 5.5 µM; 200,000 compounds, 0.35% hits; AID 920;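 active = inhibition above a set limit, the mean inhibition across all tested compounds plus 3 SD, cut at about 34% in these data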;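 also: 0% = IFN-gamma with DMSO and 100% = IFN-gamma with 300 µM nifuroxazide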
NF-kB neuron act: raises NF-kB expression in human neuronal cells; NF-kB reporter expression; active compounds read high; fold change at 12.5 µM; 190,000 compounds, 1.6% hits; AID 1239; in the data active = fold change above about 3.3
APP 5'UTR act: activates APP 5'UTR luciferase reporter | SH-SY5Y APP 5'UTR luciferase reporter, luminescence; zero percent = DMSO vehicle wells | activation, % at 2 µM | 190,000 compounds, 1% hits | AID 1276;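 active = activation above a set limit, based on mean plus 3 SD of controls, cut at about 140% in these data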
STAT3 inh: reduces IL-6 driven STAT3 reporter signal; 190,000 compounds, 0.89% hits; inhibition, % at 5.5 µM; U3A cells, IL-6 STAT3-luciferase reporter, luminescence; host cell line lacks STAT1;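 active = inhibition above the mean inhibition across all screened compounds plus 3 SD, cut at about 44% in these data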;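 also: 0% = DMSO only wells and 100% = 100 µM nifuroxazide control wells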
STAT3 act: increases IL-6 driven STAT3 reporter signal. AID 871. activation (% of control), % at 5.6 µM. U3A cells, IL-6 STAT3-luciferase reporter, luminescence; 100% = signal with IL-6 EC80 alone. 190,000 compounds, 0.91% hits;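 active = activation above the screen-wide mean of compound activation plus 3 SD, cut at about 130% in these data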;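 also: 0% = background luminescence of wells with medium and substrate only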
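Material: STAT3-luciferase reporter U3A cells; Probe or stimulus: IL-6 (33 ng/mL); Incubation: compound pre-incubation 1 h before IL-6, then 6 h stimulation at 37 °C; Technique: luminescence from STAT3-driven luciferase reporter; Evaluation: % activation versus median of IL-6-stimulated wells; Controls: IL-6-only high control.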
An asterisk follows results filed as active; · = no result given.

SMILES	STAT1 act	STAT1 blocker	NF-kB neuron act	APP 5'UTR act	STAT3 inh	STAT3 act
Brc1ccc(/C=N/Nc2ccccn2)cc1	138*	-38	3	58	22	85
C/C(=N\NC(=O)c1ccccc1)c1ccc2c(c1)OCO2	117	-18	2.1	45	-7	113
C=CCN1CCN(C(c2ccc(OC)c(OC)c2)c2nnnn2C(C)(C)C)CC1 (configuration not stated)	91	11	1.3	0	-5	110
CCC(O)CC(C(=O)NNc1ccccc1)C(=O)NNc1ccccc1 (configuration not stated)	102	-6	1.2	9	5	100
c1ccc(-c2csc(-c3cccnc3)n2)cc1	132*	-37	2	13	8	95
O=C(c1cc(-c2ccc(Cl)cc2)on1)N1CCOCC1	144*	-48	5*	158*	43	66
CCOc1ccc(NC(=O)NC(=O)N(C(C)C)S(C)(=O)=O)cc1	102	-2	1.2	1	2	100
Clc1ccc(Br)cc1-c1nc(-c2cccnc2)no1	105	-6	·	10	-43	141*
COc1ccc2c(c1OC)C(=O)N(c1ccccn1)C2	149*	-53	2.5	111	8	95
COCCCN1C(=O)C(=O)/C(=C(/O)c2ccc(C)cc2)C1/C=C/c1ccccc1 (configuration not stated)	108	-12	1.1	-19	6	96
Cc1cc(NC(=O)c2ccccc2-c2ccccc2)ccc1Br	99	1	1	3	26	78
COCCCNC(=O)c1ccc(CN2CCc3ccccc3C2)cc1	98	1	1.2	6	5	98
CCCCCn1cnc2c(sc3nc4c(cc32)CSC(C)(C)C4)c1=O	138*	-42	1.5	91	-21	125
NC(=O)CSc1nnc(CCc2nc3ccccc3[nH]2)n1-c1ccccc1	100	-4	·	3	-4	105
CCCc1ccc(-c2ccc(F)c(N)c2)nc1	67	37*	4.2*	140*	97*	24
Cc1cccc(-c2noc(-c3cc4ccccc4oc3=O)n2)c1	117	-19	3.6*	7	-9	108
NS(=O)(=O)c1cc(C(=O)OCC(=O)c2ccc3c(c2)OCCO3)ccc1Cl	120	-23	9.8*	18	10	97
CCOc1ccc(-c2nc(C#N)c(NCc3ccco3)o2)cc1	94	7	1.2	13	14	90
Cc1cccc(OCc2nc(-c3nonc3N)no2)c1C	139*	-40	2.3	69	3	103
CCN(CC)S(=O)(=O)c1ccc(NC(=O)C2c3ccccc3Oc3ccccc32)cc1	97	3	0.8	-1	-9	111
C/C(CCC(C)C)=N\NC(=S)Nc1cc(S(=O)(=O)N2CCOCC2)ccc1N1CCOCC1	100	-2	0.88	9	-8	110
COc1ccc2nc3cccc(OC)c3nc2c1	129*	-32	0.95	7	3	99
COc1ccc(-c2noc(-c3cccc(Cl)c3)n2)cc1OC	114	-16	2	52	12	93
C/C(=N\Nc1ccccn1)c1cccs1	137*	-44	1.1	76	6	98
COc1ccc(NC(=S)Nc2ccccn2)c(OC)c1	136*	-40	2	60	-8	114
SMILES	STAT1 act	STAT1 blocker	NF-kB neuron act	APP 5'UTR act	STAT3 inh	STAT3 act
O=c1oc2ccccc2cc1-c1nc(-c2ccccc2)no1	145*	-49	4.1*	76	41	66
COCCN(CCOC)S(=O)(=O)c1ccc(C(=O)Nc2sc3c(c2C(N)=O)CCCCC3)cc1	129*	-31	0.52	90	-6	105
Cc1cc([N+](=O)[O-])ccc1N=Nc1c(N)[nH]n(-c2ccccc2)c1=O	104	-5	1.2	19	3	98
O=c1c2ccccc2nnn1CSc1nc2ccccc2[nH]1	135*	-38	2.2	66	-2	98
Clc1ccccc1OCc1nnc(-c2ccccc2)o1	151*	-58	3.4*	58	-48	144*
COc1cc(NC(=O)c2cc(-c3cccs3)on2)cc(OC)c1OC	100	-1	1.1	-2	14	92
Cc1nnc(SCc2nc3ccccc3s2)n1N	134*	-37	1.6	91	-50	141*
N#C/C(=C\c1ccc([N+](=O)[O-])cc1)c1nc(C2CC2)cs1	106	-6	1.5	29	8	92
O=C(NCC1CCCO1)c1cc2ccccc2oc1=O (configuration not stated)	95	3	1.1	-1	3	99
CCOc1ccc(NC(=O)c2nsc(Cl)c2Cl)cc1	150*	-56	6.4*	234*	9	96
Cc1c(Cl)c(=O)n2c(=O)c(Cl)c(C)n12	102	-2	1.1	22	-7	105
COc1ccc(N(C(=O)c2ccco2)C(C(=O)NC2CCCCC2)c2cccs2)cc1OC (configuration not stated)	96	6	1.2	3	2	101
COc1ccc(OCCOC(=O)c2[nH]c(C)c(C(C)=O)c2C)cc1	89	12	5.8*	-4	20	86
CCSc1ncc(/C=N/Nc2ccc(Cl)cc2)n1C	160*	-66	5.7*	70	-52	150*
Cc1ccc(C(=O)N(CC(=O)NC2CCCC2)c2ccc3c(c2)OCCO3)s1	102	-2	1.1	-11	2	105
NC(=O)c1ccccc1N/C=C/C(=O)c1ccco1	134*	-36	1.5	78	2	101
CC(=O)n1cc(-c2ccncc2)c2ccccc21	105	-5	0.86	-46	10	92
CCCCCCNc1c([N+](=O)[O-])c(=O)sc2ccccc12	87	11	0.87	-6	-9	111
O=C(Nc1nccs1)c1cncc(Br)c1	143*	-48	0.94	43	-12	118
O=P(Cc1ccccn1)(c1ccccc1)c1ccccc1	92	9	1	-2	1	100
Cc1cccc(NC2SC(=O)N(c3ccccc3)C2=O)c1 (configuration not stated)	100	0	3.5*	43	9	97
O=C(Nc1ccc2c(c1)CCC2)c1cc2ccccc2o1	151*	-55	11*	185*	18	90
O=C(COc1ccc(Cl)cc1Cl)Nc1ccccn1	20	89*	0.97	-1	111*	8
COc1cc(-c2nc3ccccn3c2/N=C/c2cc(OC)c(OC)c(OC)c2)ccc1O	106	-7	·	8	10	100
